In article PMC8653953 (Cancer chemotherapy and pharmacology, 2021):
Read-outs that look alike come from different tables or passages of the source. Numbered stars: 1 amine (or outer) side, 2 acyl side, 3 side chain; on linkers, the order of the positions; unused ones are H or OH. Bridge positions count the residues as written; N and C are the ends. Square brackets hold non-standard residues; d marks the D form. Peptide text beside a SMILES is read from it. I, II: the chains in the order shown. Actinocin(9to1) = Cc1c2oc3c(C)ccc(C(=O)[*:1])c3nc-2c(C(=O)[*:2])c(N)c1=O; NMeV = CN[C@H](C(=O)O)C(C)C; Sar = CNCC(=O)O

Tests used:
patients <17 years old [1] = test: Actinomycin-D target toxicities; format: in vivo, human; details: during the study
Summary of the method: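 Actinomycin-D given to patients in four age cohorts (<1, 1 to <3, 3 to <12, 12 to <17 years). Grade 3 ALT, AST, GGT elevation, sinusoidal obstructive syndrome, and grade 3 neutrophil or platelet decrease were reported weekly for 21 days after PK sampling. Only new-onset events or grade increases over baseline counted. Each toxicity was related to PK and demographics by univariate logistic regression, then backward-selection multivariate regression.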

[2] = format: in vivo, human
Summary of the method: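 Five 2.5 mL catheter samples (three-draw-flush) taken on one of two random schedules, 5 min to 48-168 h post-infusion. Sodium-heparin plasma was separated within 6 h and frozen. LC-MS/MS, LLOQ 0.5 ng/mL. Noncompartmental: k_z from the last 3 points; AUC by linear trapezoid plus Clast/k_z; CL = dose/AUC∞; Vz = dose/(k_z·AUC∞). Episodes were compared by paired two-sided t-test on log-transformed differences.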

patients <17 years old [3] = test: Vincristine target toxicity; format: in vivo, human; details: greater than baseline; weekly for one month and monthly for 6 months from sampling
Summary of the method: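 Vincristine-treated patients in four age cohorts were graded for neuropathy by CTC v3 (before 10/1/10) or CTCAE 4.03. Assessed weekly for one month, then monthly for 6 months from PK sampling. Only new-onset events or grade increases over baseline after sampling counted. Incidence was related to PK parameters and demographics by univariate logistic regression, then backward-selection multivariate regression.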

[4] = patients (n = 17) with two episodes of sampling, ratio (95% CI), P=0.05

Cc1c2oc3c(C)ccc(C(=O)N[C@@H]4C(=O)N[C@H](C(C)C)C(=O)N5CCC[C@H]5C(=O)N(C)CC(=O)N(C)[C@@H](C(C)C)C(=O)O[C@@H]4C)c3nc-2c(C(=O)N[C@@H]2C(=O)N[C@H](C(C)C)C(=O)N3CCC[C@H]3C(=O)N(C)CC(=O)N(C)[C@@H](C(C)C)C(=O)O[C@@H]2C)c(N)c1=O [Actinomycin-D] (I: T[dV]P[Sar][NMeV] / II: T[dV]P[Sar][NMeV]; ester I:1-I:C, II:1-II:C; linker I:N-II:N via Actinocin(9to1))
sinusoidal obstructive syndrome (patients <17 years old [1]): No participant experienced sinusoidal obstructive syndrome | half-life ([2]; all ages, n=52 patients, median, CV 60%): 25 h | Clearance ([2]; all ages, n=52 patients, median, CV 90%): 4.6 L/hr/m^2 | median AUC of the youngest group, lower than the oldest groups ([2]; children <1 year vs oldest groups, consistent with the difference in dose): approximately 50%

CC[C@]1(O)C[C@H]2CN(CCc3c([nH]c4ccccc34)[C@@](C(=O)OC)(c3cc4c(cc3OC)N(C=O)[C@H]3[C@@](O)(C(=O)OC)[C@H](OC(C)=O)[C@]5(CC)C=CCN6CC[C@]43[C@@H]65)C2)C1 [Vincristine]
patients with grade 3 peripheral motor neuropathy (patients <17 years old [3]): four | patients with grade 3 peripheral sensory neuropathy (patients <17 years old [3]): four | Clearance ([2]; all ages, n=132 patients, median, CV 67%): 17.2 L/hr/m^2 | half-life ([2]; all ages, n=132 patients, median, CV 73%): 14.6 h | AUC ([2]; all ages, n=132 patients, median, CV 98%): 78 ng·h/mL | clearance, ratio between two sampling episodes ([2]; patients (n = 17) with two episodes of sampling, ratio (95% CI), P=0.04): 1.54 (1.03,2.31) | CL/BSA, ratio between two sampling episodes [2, 4]: 1.50 (0.99–2.25) | Vz/BSA, ratio between two sampling episodes [2, 4]: 1.56 (0.99–2.46)
